We go through five compounds from ChEMBL document CHEMBL1131493, “Inhibitors of farnesyl protein transferase. 4-Amido, 4-carbamoyl, and 4-carboxamido derivatives of 1-(8-chloro-6,11-dihydro-5H-benzo[5,6]- cyclohepta[1,2-b]pyridin-11-yl)piperazine and 1-(3-bromo-8-chloro-6,11- dihydro-5H-benzo[5,6]cyclohepta[1,2-b]pyridin-11-yl)piperazine” (J Med Chem, 1998).

The target in data set [1] is T1, Protein farnesyltransferase (Homo sapiens, UniProt P49354+P49356). The data set is described as follows: In vitro inhibition of farnesyltransferase farnesylation of H-ras at […].
The nature of data set [2]: In vivo antitumor efficacy peroral dose of 25 mg/kg expressed as duration for which compound was present above IC50. On the set-up: dose 25 mg/kg, route oral. The settings on record: po. Format: ADME, organism-based. Put shortly: (§1)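 Serum pharmacokinetics in nude mice or cynomolgus monkeys after oral (po) or iv dosing. Compounds were given as hydrochloride salts in 20% HPβCD unless otherwise noted. Other formulations were the hydrochloride salt in saline, the micronized free base in 20% HPβCD or corn oil (po) with saline for iv, or the hydrochloride salt in 0.4% methyl cellulose (po).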

Data set [3] is described as follows: In vivo antitumor efficacy expressed as plasma area under the curve 0.4 hr after a peroral dose of 25 mg/kg in nude mice. The settings on record: mouse, po. In kind it is ADME, organism-based. On the set-up: time < 0.4 hr, dose 25 mg/kg, route oral. An outline of the steps: as §1
Data set [4] can be described thus: In vivo antitumor efficacy expressed as plasma area under the curve 0.4 hr after iv dose of 25 mg/kg in nude mice. In kind it is ADME, organism-based. On the set-up: time < 0.4 hr, dose 25 mg/kg, route intravenous. Put shortly:
as §1

A short description of data set [5]: In vivo antitumor efficacy in nude mice by injecting a dose of 25 mg/kg iv and serum half-life was determined. In kind it is ADME, organism-based. On the set-up: dose 25 mg/kg, route intravenous. The settings on record: mouse. An outline of the steps: as §1
Data set [6] concerns the target geranylgeranyltransferase type-I (Rattus norvegicus, UniProt P53610+Q04631). The data set is described as follows: Inhibition of rat Geranylgeranyl transferase (GGPT). Format: protein-complex assay.
Data set [7] in a line: (§2) Maximal plasma concentration in nude mice after 25 mg/kg oral dose. In kind it is ADME, organism-based. On the set-up: dose 25 mg/kg, route oral. The settings on record: mouse. Put shortly:
as §1

The nature of data set [8]: Oral bioavailability in mouse (nude) (dose of 25 mg/kg). The settings on record: in vivo. In kind it is ADME, organism-based. An outline of the steps:
as §1

Data set [9] in a line: In vivo antitumor efficacy in nude mice 0-24 hr after intravenous dose of 25 mg/kg expressed as Area under the curve. The settings on record: mouse. On the set-up: time < 24 hr, dose 25 mg/kg, route intravenous. In kind it is ADME, organism-based. An outline of the steps:
as §1

A short description of data set [10]: In vivo antitumor efficacy in nude mice 0-24 hr after peroral dose of 25 mg/kg expressed as Area under the curve. The settings on record: nude, mouse, po. On the set-up: time < 24 hr, dose 25 mg/kg, route oral. In kind it is ADME, organism-based. An outline of the steps: as §1
Data set [11] can be described thus: Maximal plasma concentration in cynomolgus monkeys after 10 mg/kg oral dose. Format: ADME, organism-based, Macaca fascicularis. On the set-up: dose 10 mg/kg, route oral. The settings on record: cynomolgus monkey, plasma. An outline of the steps: as §1
Data set [12] deals with T1, Protein farnesyltransferase. The data set is described as follows: Inhibition of Farnesyltransferase from Ras-CVLS or Ras-CVLL in Cos-7 monkey kidney cells. In kind it is cell-based, Chlorocebus aethiops.
In data set [13] the test system is Cynomolgus monkey. The data set is described as follows: In vivo antitumor efficacy after peroral dose of 10 mg/kg in cynomolgus monkeys expressed as duration for which compound was present above IC50. In kind it is ADME, organism-based, Macaca fascicularis. On the set-up: dose 10 mg/kg, route oral. The settings on record: po. Put shortly:
as §1

For data set [14], the system named is Cynomolgus monkey. Description: (§3) In vivo antitumor efficacy in cynomolgus monkeys by injecting a dose of 25 mg/kg, as HCl salt in saline solution, iv and the serum half-life was determined. On the set-up: dose 25 mg/kg, route intravenous. The settings on record: in vivo. In kind it is ADME, organism-based, Macaca fascicularis. Put shortly:
as §1

Data set [15] can be described thus: as §3. On the set-up: dose 25 mg/kg, route intravenous. The settings on record: cynomolgus monkey, serum. In kind it is ADME, organism-based, Macaca fascicularis. An outline of the steps:
as §1

Data set [16] is described as follows: Bioavailability in cynomolgus monkey (dose 25 mg/kg i.v.). In kind it is ADME, organism-based, Macaca fascicularis. The settings on record: in vivo, iv. An outline of the steps: as §1
A short description of data set [17]: In vivo antitumor efficacy in nude mice by injecting a dose of 25 mg/kg, as HCl salt in saline solution, iv and the serum half-life was determined. In kind it is ADME, organism-based. On the set-up: dose 25 mg/kg, route intravenous. The settings on record: mouse.
The nature of data set [18]: In vivo antitumor efficacy in nude mice by injecting a dose of 25 mg/kg, as HCl salt in saline solution, iv and the total drug exposure was determined. (0-24hr). In kind it is ADME, organism-based. The settings on record: mouse. On the set-up: time < 24 hr, dose 25 mg/kg, route intravenous.
Another data set concerns Mus musculus. The data set is described as follows: In vivo antitumor efficacy in nude mice by injecting a dose of 25 mg/kg, as HCl salt in saline solution, perorally and the duration of action was reported. Format: ADME, organism-based. On the set-up: dose 25 mg/kg, route oral. The settings on record: po.
Data set [19] can be described thus: Oral bioavailability in mouse (nude) (dose 25 mg/kg i.v.). Format: ADME, organism-based. The settings on record: in vivo.
The subject of data set [20] is Cynomolgus monkey. Description: In vivo antitumor efficacy in cynomolgus monkeys by injecting a dose of 25 mg/kg, as HCl salt in saline solution, perorally and the maximum drug concentration was determined. In kind it is ADME, organism-based, Macaca fascicularis. On the set-up: dose 25 mg/kg, route oral. The settings on record: po. Put shortly: as §1
A short description of data set [21]: In vivo antitumor efficacy in cynomolgus monkeys by injecting a dose of 25 mg/kg, as HCl salt in saline solution, iv and the total drug exposure was determined. (0-8 hr). Format: ADME, organism-based, Macaca fascicularis. On the set-up: time < 8 hr, dose 25 mg/kg, route intravenous. The settings on record: cynomolgus monkey. Put shortly: as §1
A short description of data set [22]: as §2. The settings on record: mouse. In kind it is ADME, organism-based. On the set-up: dose 25 mg/kg, route oral. The source holds these as a separate data set.
The nature of data set [23]: In vivo antitumor efficacy in nude mice by injecting a dose of 25 mg/kg, as HCl salt in saline solution, perorally and the total drug exposure was determined (0-24hr). Format: ADME, organism-based. On the set-up: time < 24 hr, dose 25 mg/kg, route oral. The settings on record: mouse, po.
Data set [24] deals with Cynomolgus monkey. Description: (§4) In vivo antitumor efficacy in cynomolgus monkeys by injecting a dose of 25 mg/kg, as the micronised free base in corn oil, perorally and the total drug exposure was determined (0-8 hr). Format: ADME, organism-based, Macaca fascicularis. The settings on record: po, 8 h. On the set-up: time < 8 hr, dose 25 mg/kg, route oral. An outline of the steps: as §1

Data set [25] can be described thus: as §4. Format: ADME, organism-based, Macaca fascicularis. The settings on record: cynomolgus monkey, po. On the set-up: time < 8 hr, dose 25 mg/kg, route oral. An outline of the steps: as §1

Several values for one entry are separate records, joined by “and”; a condition that tells them apart may be missing. Equal entries are not always repeated.

For `CN(C(=O)N1CCN(C2c3ccc(Cl)cc3CCc3cccnc32)CC1)c1ccncc1` (stereo not drawn), the inhibition in data set [1] was found to be 0%.

For the compound `O=C(Cc1ccncc1)N1CCN(C2c3ccc(Cl)cc3CCc3cccnc32)CC1` (stereo not drawn), the “Time above IC50” value in [2] was found to be 1 h. The AUC at 0.4 h in data set [3] is 240 ng·h/mL; in [4], 1800 ng·h/mL. The compound also gave a half-life in [5] of 12 min. This compound registered an IC50 in data set [6] of over 46 µM. For the same compound, the concentration in data set [7] peaked (Cmax) at 0.9 µM. In data set [8], this compound displayed a bioavailability of 13%.

With `O=C(Cc1ccc[n+]([O-])c1)N1CCN(C2c3ccc(Cl)cc3CCc3cc(Br)cnc32)CC1` (stereo not drawn), the “Time above IC50” value in data set [2] was 6 h. The AUC at 24 h in data set [9] was 24000 ng·h/mL; in data set [10] it was 34800 ng·h/mL. For the same compound, the half-life in [5] was 60 min. In data set [7], this compound displayed a Cmax of 45.4 µM. In addition, the bioavailability in [8] worked out at 100%.

As to `O=C(Cc1cc[n+]([O-])cc1)N1CCN(C2c3ccc(Cl)cc3C=Cc3cc(Br)cnc32)CC1` (stereo not drawn), the highest level in data set [11] (Cmax) was 1900 nM. In data set [9], this compound showed an AUC at 24 h of 11700 ng·h/mL. In addition, the IC50 in [12] was determined as 350 nM. The “Time above IC50” value in the data set with Cynomolgus monkey [13] amounted to 31 h.

As for `O=C(Cc1cccnc1)N1CCN(C2c3ccc(Cl)cc3CCc3cccnc32)CC1` (stereo not drawn), the T1/2 with Cynomolgus monkey [14] was 1.5 h. In addition, the half-life was 90 min in [15] and 12 min in [17]. This compound also gave a F in data set [16] of 1.4%. The figures for the bioavailability in data set [16] and in data set [19] were 2.2% and 36%, respectively. The AUC at 24 h in data set [18] was 1100 ng·h/mL; in [23], 400 ng·h/mL. For the same compound, the “Time above IC50” value in the data set on Mus musculus was found to be 0.3 h. This compound had an IC50 in data set [6] of over 46 µM. The Cmax with Cynomolgus monkey [20] was 290 nM and 110 nM; in data set [22] it was 3.9 µM. Also, the figures for the AUC at 8 h in data set [21] and in data set [25] were 48600 ng·h/mL and 450 ng·h/mL, respectively. Moreover, the AUC in the data set on Cynomolgus monkey [24] was determined as 1.07 uh ml-1.
